As a reminder, the IC50 is the concentration at which inhibition is half-maximal. The term Ki denotes a measure of affinity in units of concentration, obtained from inhibition or displacement. Low readings indicate tighter binding, high ones weaker binding.

The values that follow come from ChEMBL document CHEMBL1153061, “Synergism of virtual screening and medicinal chemistry: identification and optimization of allosteric antagonists of metabotropic glutamate receptor 1” (Bioorg Med Chem, 2009).

SMILES strings stand for the structures. Activity calls are given as the source filed them. The calls are words filed in the database; no cut-off is given here.

Data set [1] deals with T1, Metabotropic glutamate receptor 1 (Rattus norvegicus, UniProt P23385). The data set can be described thus: Allosteric antagonist activity at mGluR1 in Sprague-Dawley rat cerebellar granule cells assessed as accumulation of [3H]inositol phosphate by liquid scintillation counting. It counts as functional. Summed up: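 Cerebellar granule cells from P8 Sprague Dawley rats grown in BEM with 10% foetal calf serum and 2 mM glutamine. At 6 DIV switched to inositol-free DMEM with [3H]-myo-inositol (0.5 µCi/100 µl/well) for 48 h. Cells preincubated 15 min at 37 °C in Locke's buffer (20 mM LiCl, pH 7.4), then 45 min with agonists/test ligands. Lysed with 0.1 M HCl 10 min on ice. Inositol phosphates isolated on formate columns, eluted with 1 M ammonium formate/0.1 M formic acid, counted by liquid scintillation.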
T1 sequence (P23385 whole entry): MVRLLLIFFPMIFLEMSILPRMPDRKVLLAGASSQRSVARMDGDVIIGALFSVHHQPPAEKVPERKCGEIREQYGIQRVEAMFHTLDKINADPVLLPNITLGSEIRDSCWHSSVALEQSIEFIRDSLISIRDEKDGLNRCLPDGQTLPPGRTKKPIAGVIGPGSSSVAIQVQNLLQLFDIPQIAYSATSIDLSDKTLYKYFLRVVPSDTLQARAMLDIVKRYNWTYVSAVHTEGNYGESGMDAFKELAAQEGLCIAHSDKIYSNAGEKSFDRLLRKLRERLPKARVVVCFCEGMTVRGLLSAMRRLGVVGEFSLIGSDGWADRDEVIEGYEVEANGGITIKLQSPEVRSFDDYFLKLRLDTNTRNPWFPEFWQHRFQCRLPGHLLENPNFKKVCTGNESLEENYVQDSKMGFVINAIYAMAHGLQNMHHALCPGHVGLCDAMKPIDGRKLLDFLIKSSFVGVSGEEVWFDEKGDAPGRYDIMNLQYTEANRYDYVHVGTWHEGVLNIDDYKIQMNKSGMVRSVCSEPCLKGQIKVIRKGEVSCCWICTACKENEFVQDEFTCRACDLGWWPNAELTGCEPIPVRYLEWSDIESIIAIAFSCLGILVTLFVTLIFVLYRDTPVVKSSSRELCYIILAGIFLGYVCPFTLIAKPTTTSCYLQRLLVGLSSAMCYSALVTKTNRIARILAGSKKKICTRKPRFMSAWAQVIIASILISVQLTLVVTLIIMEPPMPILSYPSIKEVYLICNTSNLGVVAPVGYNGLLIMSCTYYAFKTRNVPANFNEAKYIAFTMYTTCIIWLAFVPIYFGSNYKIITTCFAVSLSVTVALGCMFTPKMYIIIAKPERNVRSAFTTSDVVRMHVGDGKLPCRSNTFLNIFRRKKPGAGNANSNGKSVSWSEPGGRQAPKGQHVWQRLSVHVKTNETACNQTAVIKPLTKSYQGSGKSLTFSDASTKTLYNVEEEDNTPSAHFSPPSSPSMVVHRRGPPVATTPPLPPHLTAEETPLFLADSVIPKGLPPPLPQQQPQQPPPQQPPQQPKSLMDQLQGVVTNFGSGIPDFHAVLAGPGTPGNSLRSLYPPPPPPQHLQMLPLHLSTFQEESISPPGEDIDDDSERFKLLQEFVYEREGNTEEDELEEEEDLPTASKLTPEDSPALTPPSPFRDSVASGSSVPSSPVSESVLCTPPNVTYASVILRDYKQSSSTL

Data set [2] deals with Metabotropic glutamate receptor 5 (Rattus norvegicus, UniProt P31424). As to the kind of experiment: Displacement of [3H]MPEP from mGluR5 in rat cortical membrane after 60 mins by liquid scintillation counting. Format: cell membranes. The gist of the method:
(§1)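 Rat cortical membranes, 125–250 µg protein, incubated with 5 nM [3H]-MPEP (50.2 Ci/mmol) and varying concentrations of test agent. Filters rinsed, and bound radioactivity counted by liquid scintillation.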
A general note: In a radioligand displacement assay an active substance lowers the binding of a labelled ligand.

The target in data set [3] is T1, Metabotropic glutamate receptor 1. The data set can be described thus: Displacement of [3H]E-3-(2-chloro-8-methylquinolin-3-yl)-1-(thiophen-2-yl)prop-2-en-1-one from mGluR1 in rat cerebellar membrane after 14 to 16 hrs by scintillation counting. It counts as cell membranes, Cerebellum.
Data set [4] concerns the target Metabotropic glutamate receptor 1 (Homo sapiens, UniProt Q13255). The data set can be described thus: Binding affinity to human GluR1 by FLIPR assay.
A further data set is filed under the species Rattus norvegicus. As to the kind of experiment: Selectivity ratio of Ki for mGluR5 in rat cortical membrane to Ki for mGluR1 in rat cerebellar membrane. Format: cell membranes.
Data set [5] in a line: Solubility in water. It counts as physicochemical. Particulars: buffer.
For data set [6], the target named is Metabotropic glutamate receptor 5 (Rattus norvegicus) (UniProt P31424). The data set can be described thus: Binding affinity to GluR5 in rat cortical membrane up to 10 uM. Format: cell membranes. The gist of the method:
as §1

Sequence of Metabotropic glutamate receptor 5 (P31424 whole entry): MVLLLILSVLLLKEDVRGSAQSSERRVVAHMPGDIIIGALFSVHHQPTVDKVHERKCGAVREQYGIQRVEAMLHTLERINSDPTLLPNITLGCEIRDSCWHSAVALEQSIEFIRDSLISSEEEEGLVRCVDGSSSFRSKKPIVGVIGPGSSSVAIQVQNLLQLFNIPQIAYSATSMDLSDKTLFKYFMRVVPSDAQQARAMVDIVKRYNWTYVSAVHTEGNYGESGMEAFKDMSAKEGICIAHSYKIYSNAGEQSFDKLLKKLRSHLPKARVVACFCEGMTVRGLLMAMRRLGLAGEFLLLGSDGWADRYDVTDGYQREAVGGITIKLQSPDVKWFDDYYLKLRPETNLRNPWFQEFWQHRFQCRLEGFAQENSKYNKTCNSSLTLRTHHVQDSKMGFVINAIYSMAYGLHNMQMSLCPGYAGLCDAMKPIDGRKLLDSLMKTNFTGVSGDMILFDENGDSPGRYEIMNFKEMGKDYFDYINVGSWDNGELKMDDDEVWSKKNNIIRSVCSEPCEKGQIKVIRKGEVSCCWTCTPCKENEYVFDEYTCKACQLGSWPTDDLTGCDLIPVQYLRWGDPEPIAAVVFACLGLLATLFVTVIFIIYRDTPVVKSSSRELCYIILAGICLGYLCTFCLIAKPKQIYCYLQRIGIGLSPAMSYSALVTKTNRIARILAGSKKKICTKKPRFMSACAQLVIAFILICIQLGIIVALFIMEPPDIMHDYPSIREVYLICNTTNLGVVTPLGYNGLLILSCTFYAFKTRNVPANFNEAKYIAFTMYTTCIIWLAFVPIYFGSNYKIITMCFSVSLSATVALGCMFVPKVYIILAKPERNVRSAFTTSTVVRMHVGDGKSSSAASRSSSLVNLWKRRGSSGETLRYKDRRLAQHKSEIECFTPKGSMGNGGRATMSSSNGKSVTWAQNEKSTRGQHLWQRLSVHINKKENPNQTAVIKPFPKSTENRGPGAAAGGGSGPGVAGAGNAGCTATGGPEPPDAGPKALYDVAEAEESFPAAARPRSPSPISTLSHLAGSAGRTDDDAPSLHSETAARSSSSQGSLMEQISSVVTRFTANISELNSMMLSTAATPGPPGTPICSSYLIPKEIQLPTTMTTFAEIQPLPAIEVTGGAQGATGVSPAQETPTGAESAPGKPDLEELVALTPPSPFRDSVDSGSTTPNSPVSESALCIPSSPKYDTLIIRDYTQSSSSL
Sequence of Metabotropic glutamate receptor 1 (Homo sapiens, UniProt Q13255) (Q13255 whole entry): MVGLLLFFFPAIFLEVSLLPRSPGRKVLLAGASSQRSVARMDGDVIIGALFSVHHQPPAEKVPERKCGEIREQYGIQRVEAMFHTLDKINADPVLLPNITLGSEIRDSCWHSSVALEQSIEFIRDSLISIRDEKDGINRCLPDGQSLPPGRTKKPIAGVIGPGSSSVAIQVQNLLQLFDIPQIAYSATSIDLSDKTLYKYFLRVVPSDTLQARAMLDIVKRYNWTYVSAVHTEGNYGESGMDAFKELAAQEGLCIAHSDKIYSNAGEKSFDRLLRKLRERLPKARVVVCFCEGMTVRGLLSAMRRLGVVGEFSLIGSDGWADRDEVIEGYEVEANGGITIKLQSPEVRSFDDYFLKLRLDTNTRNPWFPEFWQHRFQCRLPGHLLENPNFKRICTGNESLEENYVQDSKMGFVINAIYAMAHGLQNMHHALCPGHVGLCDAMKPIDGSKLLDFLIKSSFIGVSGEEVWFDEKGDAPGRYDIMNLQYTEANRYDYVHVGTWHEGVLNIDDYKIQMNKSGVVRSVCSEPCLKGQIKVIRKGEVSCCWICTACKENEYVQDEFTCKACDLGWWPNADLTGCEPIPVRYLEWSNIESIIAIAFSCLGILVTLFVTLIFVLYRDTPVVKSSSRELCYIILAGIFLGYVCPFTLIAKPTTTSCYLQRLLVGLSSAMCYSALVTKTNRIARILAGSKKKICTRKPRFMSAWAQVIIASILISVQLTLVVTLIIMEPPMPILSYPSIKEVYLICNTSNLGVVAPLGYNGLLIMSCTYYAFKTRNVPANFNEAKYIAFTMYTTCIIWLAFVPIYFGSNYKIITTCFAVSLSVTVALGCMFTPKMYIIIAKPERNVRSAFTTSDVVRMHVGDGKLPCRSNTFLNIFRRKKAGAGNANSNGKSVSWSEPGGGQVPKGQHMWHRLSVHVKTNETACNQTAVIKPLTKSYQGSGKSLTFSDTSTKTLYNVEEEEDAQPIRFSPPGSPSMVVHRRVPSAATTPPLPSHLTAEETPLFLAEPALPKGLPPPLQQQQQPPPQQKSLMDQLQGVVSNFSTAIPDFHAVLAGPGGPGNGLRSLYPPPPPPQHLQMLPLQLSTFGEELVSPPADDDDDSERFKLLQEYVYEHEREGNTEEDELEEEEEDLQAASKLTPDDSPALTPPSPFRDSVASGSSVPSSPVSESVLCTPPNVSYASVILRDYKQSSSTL
Sequence of Metabotropic glutamate receptor 5 (Rattus norvegicus) (P31424 21-1203 limits assumed): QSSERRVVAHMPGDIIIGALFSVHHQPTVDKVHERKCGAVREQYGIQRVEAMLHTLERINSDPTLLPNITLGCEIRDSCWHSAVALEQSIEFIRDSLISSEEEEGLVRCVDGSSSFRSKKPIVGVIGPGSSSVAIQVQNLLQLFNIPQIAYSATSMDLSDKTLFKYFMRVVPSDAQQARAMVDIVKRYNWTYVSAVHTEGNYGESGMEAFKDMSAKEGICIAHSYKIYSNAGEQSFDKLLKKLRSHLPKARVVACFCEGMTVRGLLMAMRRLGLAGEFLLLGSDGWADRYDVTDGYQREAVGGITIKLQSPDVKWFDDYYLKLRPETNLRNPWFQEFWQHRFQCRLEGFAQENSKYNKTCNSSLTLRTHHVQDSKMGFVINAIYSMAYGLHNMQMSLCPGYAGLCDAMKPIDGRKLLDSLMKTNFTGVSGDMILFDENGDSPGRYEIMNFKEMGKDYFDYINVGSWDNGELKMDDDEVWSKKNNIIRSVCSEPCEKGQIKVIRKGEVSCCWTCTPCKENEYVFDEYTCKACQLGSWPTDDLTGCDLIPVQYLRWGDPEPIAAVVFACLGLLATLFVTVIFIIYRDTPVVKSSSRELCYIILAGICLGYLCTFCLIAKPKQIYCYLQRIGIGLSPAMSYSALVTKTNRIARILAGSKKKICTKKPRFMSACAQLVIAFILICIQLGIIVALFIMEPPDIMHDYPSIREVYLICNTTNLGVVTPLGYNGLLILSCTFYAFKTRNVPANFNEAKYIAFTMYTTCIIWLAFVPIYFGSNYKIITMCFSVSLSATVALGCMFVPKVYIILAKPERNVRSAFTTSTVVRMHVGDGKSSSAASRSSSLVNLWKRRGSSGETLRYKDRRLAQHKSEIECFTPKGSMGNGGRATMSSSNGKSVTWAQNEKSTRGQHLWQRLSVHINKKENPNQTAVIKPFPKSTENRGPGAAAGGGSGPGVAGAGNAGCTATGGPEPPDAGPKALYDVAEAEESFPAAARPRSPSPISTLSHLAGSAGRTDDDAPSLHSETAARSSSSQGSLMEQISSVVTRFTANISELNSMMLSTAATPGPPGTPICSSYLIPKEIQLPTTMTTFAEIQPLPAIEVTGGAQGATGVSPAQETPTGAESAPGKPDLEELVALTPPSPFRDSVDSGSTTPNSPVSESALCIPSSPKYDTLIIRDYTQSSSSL

With `COc1ccc(C(=O)/C=C/c2cc3cc(C)ccc3nc2Cl)cc1`, in data set [1], the half-maximal inhibitory concentration (IC50) is 20.5 µM. Further, the figures for the Ki in data set [2] and in data set [3] were greater than 100 µM and greater than 40 µM, respectively.

`CCCCCCc1cc2c3c(c(=O)oc2cc1OC)CCC3`: the concentration for half-maximal inhibition (IC50) in data set [1] was 23.9 µM. This compound also returned a Ki in data set [3] greater than 40 µM.

For `Cc1cccc2cc(/C=C/C(=O)c3ccccc3)c(Cl)nc12`, the half-inhibitory concentration (IC50) in data set [1] was found to be 8.5 µM. The Ki in data set [2] is greater than 100 µM; in data set [3], greater than 40 µM.

Consider `O=C(c1ccccc1)c1ccc(/N=C/c2ccc(Br)cc2)cc1`, for which, in data set [1], the IC50 is greater than 40 µM. For the same compound, the inhibition constant (Ki) in data set [3] was greater than 40 µM.

Turning to `CCCCOc1ccc(-c2nnc(-c3ccc(-c4ccccc4)cc3)s2)cc1`, in data set [1], the IC50 worked out at 28.4 µM. In data set [3], this compound returned a Ki greater than 40 µM.

For the compound `Cc1ccc2nc(Cl)c(/C=C/C(=O)c3cccs3)cc2c1`, the IC50 in data set [1] is 0.74 µM. The Ki in data set [2] is greater than 100 µM; in data set [3] it was 9.93 µM.

In the case of `O=c1cc(-c2ccccc2)c2ccc(OCc3cccc(Oc4ccccc4)c3)cc2o1`, the half-maximal inhibitory concentration (IC50) in data set [1] is greater than 40 µM. In data set [3], the Ki was greater than 40 µM.

On to `O=C(/C=C/c1ccc(Cl)cc1)c1ccc(Oc2ccccc2)cc1`, for which the 50% inhibitory concentration (IC50) in data set [1] was 30 µM. Also, in data set [3], the inhibition constant Ki was greater than 40 µM.

For `CCOc1ccc(C(=O)/C=C/c2ccc(OCc3ccc(Cl)cc3Cl)cc2)cc1`, in data set [1], the concentration for half-maximal inhibition (IC50) was greater than 40 µM. Besides, the inhibition constant Ki in data set [3] was greater than 40 µM.

With `COc1ccc(C(=O)c2ccc(C(=O)c3ccc(C)c(OC)c3)cc2)cc1C`, the IC50 in data set [1] was greater than 40 µM. In data set [3], this compound yielded an inhibition constant Ki greater than 40 µM.

As to `CCCCC1CCC(C(=O)Oc2ccc(C(C)=O)cc2)CC1` (configuration not stated), the IC50 in data set [1] was greater than 40 µM. The Ki in data set [3] is greater than 40 µM.

Regarding `Cc1ccc(C(=O)c2ccc(Oc3ccccc3)cc2)cc1C`, the half-maximal inhibitory concentration (IC50) in data set [1] is 15.3 µM. The compound further had a Ki in data set [3] greater than 40 µM.

Consider `Cc1ccc2cc(/C=C/C(=O)c3c(C)coc3C)c(Cl)nc2c1`, for which the IC50 in data set [1] is greater than 40 µM. The Ki is greater than 100 µM in data set [2] and greater than 40 µM in data set [3].

Take `CCn1c2ccccc2c2cc(/C=N/c3ccc(C)c(F)c3)ccc21`: the IC50 in data set [1] was greater than 40 µM. Moreover, the inhibition constant (Ki) in data set [3] was greater than 40 µM.

As for `O=C(/C=C/c1cnc2ccccc2c1)C1CC1`, the Ki in data set [2] and in data set [3] was greater than 100 µM throughout.

Regarding `CC(=O)c1ccc(OC(=O)c2ccc(-c3ccccc3)cc2)cc1`, the IC50 in data set [1] is greater than 40 µM. In data set [3], this compound gave a Ki greater than 40 µM.

As for `O=C(C1CC1c1ccc(N2CCOCC2)nc1)C12CC3CC(CC(C3)C1)C2` (configuration not stated), the inhibitory constant (Ki) in data set [4] came out at 0.11 µM; in data set [2], 27.8 µM; in data set [3], 0.024 µM. The Ratio Ki in the data set filed under Rattus norvegicus came to 1160. Also, the solubility entry in data set [5] is given as “Soluble”.

As for `CCCCCc1ccc(-c2ccc(OC(=O)C3CCC(CC)CC3)cc2)nc1` (configuration not stated), in data set [1], the IC50 worked out at 22.5 µM. Besides, the inhibitory constant (Ki) in data set [3] was greater than 40 µM.

Turning to `O=C(c1ccc(Cl)cc1)c1ccc2c(c1)CCCCO2`, the IC50 in data set [1] is greater than 40 µM. In data set [3], this compound gave a Ki greater than 40 µM.

For `COc1ccc(-c2cc(C)nc(-c3ccc(OC)c(Br)c3)c2)cc1Br`, in data set [1], the IC50 was greater than 40 µM. Also, the Ki in data set [3] is greater than 40 µM.

On to `COc1ccc(C(=O)/C=C/c2ccc(OC3CSC3)cc2)cc1`, for which the IC50 in data set [1] was greater than 40 µM. Moreover, the Ki in data set [3] was greater than 40 µM.

For the compound `COc1ccc(C(=O)/C=C/c2cc3ccc(C)cc3nc2Cl)cc1`, the IC50 in data set [1] was 39.3 µM. Further, the Ki in data set [2] is greater than 100 µM; in data set [3], greater than 40 µM.

For the compound `O=c1cc(-c2ccccc2)c2ccc(OCc3ccc(F)cc3)cc2o1`, in data set [1], the half-inhibitory concentration (IC50) is 23.9 µM. Besides, the Ki in data set [3] was greater than 40 µM.

For the compound `COc1cc2c(cc1OC)C(Cc1ccccc1)=NC(C)(C)C2`, the IC50 in data set [1] was greater than 40 µM. This compound also returned a Ki in data set [3] greater than 40 µM.

As to `CC(C)(C)C(=O)/C=C/c1cnc2ccccc2c1`, the inhibition constant Ki in data set [2] was determined as 30.6 µM; in data set [3], 5.23 µM. Also, in the data set filed under Rattus norvegicus, the Ratio Ki worked out at 5.9.

With `COc1ccc(/C=C/C(=O)C23CC4CC(CC(C4)C2)C3)cc1C`, the results for the Ki in data set [2] and in data set [3] were 5.15 µM and 0.294 µM, respectively. In addition, the Ratio Ki in the data set listed under Rattus norvegicus stood at 17.5.

For `O=C(/C=C/c1ccc2c(c1)OCCO2)C12CC3CC(CC(C3)C1)C2`, the inhibition constant (Ki) was found to be 6.23 µM in data set [2] and 0.641 µM in data set [3]. Further, the Ratio Ki in the data set listed under Rattus norvegicus was 9.72.

For the compound `Cc1ccc2nc(Cl)c(/C=C/C(=O)c3ccccc3)cc2c1`, the IC50 in data set [1] worked out at 1.7 µM. For the same compound, the Ki in data set [2] is greater than 100 µM; in data set [3], 9.18 µM.

For the compound `O=C(/C=C/c1cnc2ccccc2c1)C12CC3CC(CC(C3)C1)C2`, the results for the Ki in data set [2] and in data set [3] were 0.807 µM and 0.021 µM, respectively. The Ratio Ki in the data set filed under Rattus norvegicus came out at 29.9.

In the case of `COc1ccc(C2CC2C(=O)C23CC4CC(CC(C4)C2)C3)cn1` (configuration not stated), the inhibition constant (Ki) in data set [2] was determined as 18.4 µM; in data set [3], 0.304 µM. Further, in the data set filed under Rattus norvegicus, the Ratio Ki was 60.5.

As for `CC(CC(=O)c1ccc2c(c1)OCCO2)c1ccccc1` (configuration not stated), in data set [1], the IC50 stood at 10.6 µM. In data set [3], the inhibitory constant (Ki) is 36.2 µM.

As to `O=C(C1CC1c1cccnc1)C12CC3CC(CC(C3)C1)C2` (configuration not stated), the values for the inhibition constant (Ki) in data set [2] and in data set [3] were 22.9 µM and 7.04 µM, respectively. Besides, in the data set filed under Rattus norvegicus, the Ratio Ki is 3.26.

As to `Cc1ccc2cc(/C=C/C(=O)c3cccs3)c(Cl)nc2c1`, the IC50 in data set [1] was 2.97 µM. The Ki in data set [2] was greater than 100 µM; in data set [3] it was 17.2 µM.

As for `O=C(C1CC1c1cnc2ccccc2c1)C12CC3CC(CC(C3)C1)C2` (configuration not stated), the figures for the Ki in data set [2] and in data set [3] were greater than 100 µM and 0.137 µM, respectively. The Ratio Ki in the data set listed under Rattus norvegicus was greater than 730. Besides, the result in data set [6] was inactive.

Consider `O=c1cc(-c2ccccc2)c2cc(Cl)c(OCc3ccc(F)cc3)cc2o1`, for which the IC50 in data set [1] is greater than 40 µM. For the same compound, the Ki in data set [3] was greater than 40 µM.

With `CCCCCCOc1ccc(C(=O)Oc2ccc(C3CCCCC3)cc2)cc1`, the IC50 in data set [1] is greater than 40 µM. In data set [3], the Ki was greater than 40 µM.

Consider `CC(Oc1ccc2c(c1)oc(=O)c1ccccc12)c1ccccc1` (configuration not stated), for which, in data set [1], the IC50 is greater than 40 µM. The inhibitory constant (Ki) in data set [3] was greater than 40 µM.
